Reference: ChEMBL document CHEMBL1138155, “A lactosylated steroid contributes in vivo therapeutic benefits in experimental models of mouse lymphoma and human glioblastoma” (J Med Chem, 2006)

Columns and labels:
U373 MG [1] = experiment: Antimigratory activity against human U373 glioblastoma cell line at 100 nM after 12h; format: functional, U-373MG ATCC
Procedure, shortened: (§1)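 Computer-assisted videomicroscopy tracking of living cultured cells, one image every 4 min over 24 h; migration scored as maximum relative distance from origin (MRDO) per cell, read at 12 or 22 h with compound at 100 nM or without (control). Control normalized to 0%. Triplicate analyses, 121–184 cells per condition; mean ± standard error.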

PC-3 [2] = experiment: Antimigratory activity against human PC3 prostate cancer cell line at 100 nM after 12h; format: functional; conditions: PC-3, 12 h; procedure, shortened: as §1
U373 MG [3] = experiment: Antimigratory activity against human U373 glioblastoma cell line at 100nM after 22h; format: functional, U-373MG ATCC; procedure, shortened: as §1
A549 [4] = experiment: Cytotoxicity against human A549 NSCLC cell line; format: functional, cell-based
Procedure, shortened: (§2)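 Colorimetric MTT assay on cultured human cancer cells after 3 days of continuous drug exposure. IC50 is the concentration that reduces overall cell-population growth by 50% relative to untreated cells.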

MCF7 = experiment: Cytotoxicity against human MCF7 breast cancer cell line; format: functional, cell-based; procedure, shortened: as §2
U373 MG [5] = experiment: Cytotoxicity against human U373 glioblastoma cell line; format: functional, cell-based, U-373MG ATCC; procedure, shortened: as §2
A549 [6] = experiment: Antimigratory activity against human A549 NSCLC cell line at 100 nM after 22h; format: functional; conditions: A549, 22 h; procedure, shortened: as §1
Mus musculus = experiment: Toxicity in mice at 160 mg/kg, ip 28 days post dose; format: organism-based; design: dose 160 mg/kg, route intraperitoneal; conditions: in vivo, 672 h
Procedure, shortened: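 Healthy, non-tumor-grafted mice received a single acute ip dose of 160 mg/kg. Body weight and survival were recorded over at least 28 days after dosing to detect toxic effects.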

PC-3 [7] = experiment: Cytotoxicity against human PC3 prostate cancer cell line; format: functional, cell-based; procedure, shortened: as §2
Hs 683 = experiment: Cytotoxicity against human Hs683 cancer cell line; format: functional, cell-based; procedure, shortened: as §2
HCT-15 = experiment: Cytotoxicity against human HCT15 colon cancer cell line; format: functional, cell-based; procedure, shortened: as §2
A549 [8] = experiment: Antimigratory activity against human A549 NSCLC cell line at 100 nM after 12h; format: functional; conditions: A549, 12 h; procedure, shortened: as §1
PC-3 [9] = experiment: Antimigratory activity against human PC3 prostate cancer cell line at 100 nM after 22h; format: functional; conditions: PC-3, 22 h; procedure, shortened: as §1

Q: `COc1ccc(OC)c([C@@H]2C[C@H]3[C@@H]4CC=C5C[C@@H](O[C@H]6O[C@H](CO)[C@@H](O[C@@H]7O[C@H](CO)[C@H](O)[C@H](O)[C@H]7O)[C@H](O)[C@H]6O)CC[C@]5(C)[C@H]4CC[C@]3(C)[C@H]2[C@H](C)O[C@H]2O[C@H](CO)[C@@H](O[C@@H]3O[C@H](CO)[C@H](O)[C@H](O)[C@H]3O)[C@H](O)[C@H]2O)c1` was tested. Which inhibition at 0.1 µM (U373 MG [1]) did it give?
A: -12%

Q: And the inhibition at 0.1 µM (PC-3 [2])?
A: 14%

Q: What about the inhibition at 0.1 µM (U373 MG [3]) of the same compound?
A: -13%

Q: And the IC50 (A549 [4])?
A: > 10 µM

Q: And the IC50 (MCF7)?
A: > 10 µM

Q: And the IC50 (U373 MG [5])?
A: > 10 µM

Q: What about the inhibition at 0.1 µM (A549 [6]) of the same compound?
A: -12%

Q: And the Activity (Mus musculus)?
A: Non-toxic

Q: What about the IC50 (PC-3 [7]) of the same compound?
A: > 10 µM

Q: And the IC50 (Hs 683)?
A: > 10 µM

Q: What about the IC50 (HCT-15) of the same compound?
A: > 10 µM

Q: And the inhibition at 0.1 µM (A549 [8])?
A: -26%

Q: And the inhibition at 0.1 µM (PC-3 [9])?
A: 15%

Q: Which results are given for `COc1ccc(OC)c([C@@H]2C[C@H]3[C@@H]4CC=C5C[C@@H](O[C@@H]6O[C@H](CO)[C@@H](O[C@@H]7O[C@H](CO)[C@@H](O)[C@H](O)[C@H]7O)[C@H](O)[C@H]6O)CC[C@]5(C)[C@H]4CC[C@]3(C)[C@H]2C(C)=O)c1`?
A: inhibition at 0.1 µM (U373 MG [1]): 8%; inhibition at 0.1 µM (PC-3 [2]): 13%; inhibition at 0.1 µM (U373 MG [3]): -9%; IC50 (A549 [4]): > 10 µM; IC50 (MCF7): > 10 µM; IC50 (U373 MG [5]): > 10 µM; inhibition at 0.1 µM (A549 [6]): -34%; Activity (Mus musculus): Non-toxic; IC50 (PC-3 [7]): > 10 µM; IC50 (Hs 683): > 10 µM; IC50 (HCT-15): > 10 µM; inhibition at 0.1 µM (A549 [8]): -30%; inhibition at 0.1 µM (PC-3 [9]): -7%

Q: Which results are given for `COc1ccc(OC)c([C@@H]2C[C@H]3[C@@H]4CC=C5C[C@@H](O[C@H]6O[C@H](CO)[C@@H](O[C@@H]7O[C@H](CO)[C@H](O)[C@H](O)[C@H]7O)[C@H](O)[C@H]6O)CC[C@]5(C)[C@H]4CC[C@]3(C)[C@H]2C(C)=O)c1`?
A: inhibition at 0.1 µM (U373 MG [1]): -29%; inhibition at 0.1 µM (PC-3 [2]): -51%; inhibition at 0.1 µM (U373 MG [3]): -31%; IC50 (A549 [4]): > 10 µM; IC50 (MCF7): > 10 µM; IC50 (U373 MG [5]): > 10 µM; inhibition at 0.1 µM (A549 [6]): -5%; Activity (Mus musculus): Non-toxic; IC50 (PC-3 [7]): > 10 µM; IC50 (Hs 683): > 10 µM; IC50 (HCT-15): > 10 µM; inhibition at 0.1 µM (A549 [8]): 8%; inhibition at 0.1 µM (PC-3 [9]): -34%

Q: Which inhibition at 0.1 µM (U373 MG [1]) does the source give for `COc1ccc(OC)c([C@@H]2C[C@H]3[C@@H]4CC=C5C[C@@H](O[C@H]6O[C@@H](C)[C@@H](O)[C@@H](O)[C@@H]6O)CC[C@]5(C)[C@H]4CC[C@]3(C)[C@H]2[C@H](C)O[C@H]2O[C@@H](C)[C@@H](O)[C@@H](O)[C@@H]2O)c1` here?
A: -4%

Q: What about the inhibition at 0.1 µM (PC-3 [2]) of the same compound?
A: -41%

Q: And the inhibition at 0.1 µM (U373 MG [3])?
A: -4%

Q: What about the IC50 (A549 [4]) of the same compound?
A: > 10 µM

Q: And the IC50 (MCF7)?
A: > 10 µM

Q: And the IC50 (U373 MG [5])?
A: > 10 µM

Q: And the inhibition at 0.1 µM (A549 [6])?
A: -4%

Q: And the Activity (Mus musculus)?
A: Non-toxic

Q: What about the IC50 (PC-3 [7]) of the same compound?
A: > 10 µM

Q: What about the IC50 (Hs 683) of the same compound?
A: > 10 µM

Q: And the IC50 (HCT-15)?
A: > 10 µM

Q: What about the inhibition at 0.1 µM (A549 [8]) of the same compound?
A: -6%

Q: What about the inhibition at 0.1 µM (PC-3 [9]) of the same compound?
A: -45%
